# Measured values reported in article PMC9046076 (International Journal for Parasitology: Drugs and Drug …, 2022).
# Like-named read-outs stand apart in the source and are kept apart here.
# Legend:
# [1] = WST-1 cytotoxicity assay in uninfected HCT-8 cells; format: cell-based; details: human
# Method in brief: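 HCT-8 cells (5 × 10⁴/well) were grown overnight at 37 °C, 5% CO₂ in phenol-red-free RPMI-1640 with added glucose, bicarbonate, pyruvate and 10% heat-inactivated FBS. They were treated with test compound (20 μM screen or dose range) or DMSO for 48 h. WST-1 was then added for 1 h at 37 °C in the dark, and absorbance read at 440 nm (reference 690 nm). % toxicity = (OD_DMSO − OD_compound)/OD_DMSO × 100. IC50 by nonlinear regression of triplicate means.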
# C. parvum AUCP-1 isolate = assay: In vitro C. parvum growth inhibition in HCT-8 cells, immunofluorescence assay; format: cell-based, Cryptosporidium parvum; details: for IC50: Cryptosporidium parvum; for SI C. parvum (selectivity index): SI = IC50 HCT-8 (or HFF)/IC50 parasite (at 0 h p.i.)
# Method in brief: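 Confluent HCT-8 monolayers in supplemented RPMI-1640 infected with 10⁵ freshly excysted sporozoites per well. […] After 72 h, cells were fixed in methanol-acetic acid (9:1), permeabilised, blocked with 5% goat serum and stained overnight at 4 °C with fluorescein anti-C. parvum antibody. Imaged at 20×, triplicates, three assays, nonlinear regression IC50; SI = host-cell IC50/parasite IC50 (0 h p.i.).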
# [2] = system: T. gondii type I RH strain; assay: In vitro T. gondii type I RH; format: cell-based, Toxoplasma gondii; details: for reduction of T. gondii parasite growth: 11 μM, added immediately after infection, 48 h, HFF cells; for SI T. gondii (selectivity index): SI = IC50 HCT-8 (or HFF)/IC50 parasite (at 0 h p.i.); for IC50: Toxoplasma gondii, HFF
# Method in brief: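 Single-concentration screen: confluent HFF monolayers in IMDM were infected with about 5 × 10³ RH-YFP tachyzoites per well, and test compound (11 μM final, in DMSO) was added immediately. Controls were atovaquone at 0.5 μM, DMSO vehicle and uninfected background wells. After 48 h at 37 °C with 5% CO₂, YFP was quantified from 9 thresholded 20× images per well. Percent inhibition was taken against DMSO; triplicates, repeated at least thrice.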
# [3] = WST-1 cytotoxicity assay in uninfected HFF cells; format: cell-based; details: human
# [4] = system: T. gondii type II ME49 strain; assay: In vitro T. gondii type II ME49; format: cell-based; details: Toxoplasma gondii, HFF, 48 h, read-out: IC50 against T. gondii Type II (ME49) in HFF cells
# [5] = system: T. gondii Type II (ME49) cysts in rats' brains; format: in vivo, Toxoplasma gondii; details: JS-2-41 3 mg/kg; for reduction in the number of Toxoplasma cysts in the brain: infected rats, 14 days of treatment, JS-2-44 4 mg/kg i.p.; for decrease in brain cysts compared to untreated rats: male Brown Norway rats, i.p. daily for 14 days, JS-2-44 4 mg/kg
# Method in brief: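 Male Brown Norway rats, 4 weeks old, were acclimatised 7 days, then inoculated i.m. with 5 × 10⁴ ME49 tachyzoites in 0.1 ml PBS. Once brain cysts were confirmed in two untreated rats, groups (n = 3) received daily i.p. test compound or atovaquone (5 mg/kg) in 0.2 ml 5% DMSO/PBS for 2 weeks; untreated rats got vehicle. Brains were homogenised in 5 ml PBS, cysts counted in 50 μl on 3 slides (10×) and scaled to total volume. One-way ANOVA with Dunnett.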
# [6] = HCT-8, read-out: Parasite IC50 C. parvum 0h p.i
# [7] = HCT-8, read-out: Parasite IC50 C. parvum 2h p.i
# [8] = read-out: Parasite IC50 T. gondii 0h p.i
# [9] = read-out: Parasite IC50 T. gondii 2h p.i
IC50 (C. parvum AUCP-1 isolate; [6]) [µM],IC50 (C. parvum AUCP-1 isolate; [7]) [µM],Structure (SMILES),IC50 at 48 h [1] [µM],reduction of T. gondii parasite growth [2],"IC50 [2, 8] [µM]","IC50 [2, 9] [µM]",IC50 at 48 h [3] [µM],SI C. parvum (selectivity index) (C. parvum AUCP-1 isolate),also measured
–,–,"c1ccc(-c2cn(C34CC5CC(CC(C5)C3)C4)nn2)cc1 [JS-2-40, 1-(Adamantan-1-yl)-4-phenyl-1H-1,2,3-triazole]",135,–,–,–,–,–,–
220,227,"NC[C@@H]1O[C@H](O[C@H]2[C@@H](O)[C@H](O[C@@H]3[C@@H](O)[C@H](N)C[C@H](N)[C@H]3O[C@H]3O[C@H](CO)[C@@H](O)[C@H](O)[C@H]3N)O[C@@H]2CO)[C@H](N)[C@@H](O)[C@@H]1O [PMO, paromomycin, reference compound]",–,–,–,–,–,–,–
–,–,"CC(C)(NC(=O)c1cc2c(Cl)cc(Cl)cc2[nH]1)c1cn(C23CC4CC(CC(C4)C2)C3)nn1 [JS-2-31, N-(2-(1-(Adamantan-1-yl)-1H-1,2,3-triazol-4-yl)propan-2-yl)-4,6-dichloro-1H-indole-2-carboxamide]",–,over 50%,7.88,12.1,135,–,SI T. gondii (selectivity index) [2]: 17.15
–,–,"CC(C)(NC(=O)c1cc2c(F)cc(F)cc2[nH]1)c1cn(Cc2ccccc2)nn1 [JS-2-18, N-(2-(1-Benzyl-1H-1,2,3-triazol-4-yl)propan-2-yl)-4,6-difluoro-1H-indole-2-carboxamide]",205,–,–,–,–,–,–
5.05,5.86,"CC(C)(NC(=O)c1cc2c(Cl)cc(Cl)cc2[nH]1)c1cn(Cc2cccc(Cl)c2)nn1 [JS-2-30, 4,6-Dichloro-N-(2-(1-(3-chlorobenzyl)-1H-1,2,3-triazol-4-yl)propan-2-yl)-1H-indole-2-carboxamide]",193,over 50%,5.43,6.32,268,38.16,–
–,–,"O=C1C(O)=C([C@H]2CC[C@H](c3ccc(Cl)cc3)CC2)C(=O)c2ccccc21 [ATQ, atovaquone, reference compound]",–,–,0.084,0.087,–,–,–
–,–,"CC(C)(NC(=O)c1cc2c(F)cc(F)cc2[nH]1)c1cn(C23CC4CC(CC(C4)C2)C3)nn1 [JS-2-19, N-(2-(1-(Adamantan-1-yl)-1H-1,2,3-triazol-4-yl)propan-2-yl)-4,6-difluoro-1H-indole-2-carboxamide]",–,over 50%,8.51,10.6,108,–,SI T. gondii (selectivity index) [2]: 12.66
–,–,"CC(C)(NC(=O)c1cc2c(F)cc(F)cc2[nH]1)c1cn(Cc2ccccc2Cl)nn1 [JS-2-25, N-(2-(1-(2-Chlorobenzyl)-1H-1,2,3-triazol-4-yl)propan-2-yl)-4,6-difluoro-1H-indole-2-carboxamide]",107,–,–,–,–,–,–
–,–,"CC1(C)COC(c2ccc(-c3cn(C45CC6CC(CC(C6)C4)C5)nn3)cc2)OC1 [JS-2-41, 1-(Adamantan-1-yl)-4-(4-(5,5-dimethyl-1,3-dioxan-2-yl)phenyl)-1H-1,2,3-triazole]",–,over 50%,1.94,2.15,168,–,IC50 [4]: 1.5 µM; reduction in the number of Toxoplasma cysts in the brain [5]: over 90%; decrease in brain cysts compared to untreated rats [5]: 10 fold
8.32,8.59,"CC(C)(NC(=O)c1cc2c(Cl)cc(Cl)cc2[nH]1)c1cn(Cc2ccccc2Cl)nn1 [JS-2-28, 4,6-Dichloro-N-(2-(1-(2-chlorobenzyl)-1H-1,2,3-triazol-4-yl)propan-2-yl)-1H-indole-2-carboxamide]",233,over 50%,11.6,19.2,209,28.05,–
12.3,12.5,"C#CC(C)(C)NC(=O)c1cc2c(Cl)cc(Cl)cc2[nH]1 [JS-2-22, 4,6-Dichloro-N-(2-methylbut-3-yn-2-yl)-1H-indole-2-carboxamide]",101,–,–,–,–,8.24,–
–,–,"CC(C)(NC(=O)c1cc2c(F)cc(F)cc2[nH]1)c1cn(Cc2ccc(Cl)c(Cl)c2)nn1 [JS-2-43, N-(2-(1-(3,4-Dichlorobenzyl)-1H-1,2,3-triazol-4-yl)propan-2-yl)-4,6-difluoro-1H-indole-2-carboxamide]",174,–,–,–,–,–,–
7.63,9.12,"CC(C)(NC(=O)c1cc2c(Cl)cc(Cl)cc2[nH]1)c1cn(Cc2ccc(Cl)c(Cl)c2)nn1 [JS-2-44, 4,6-Dichloro-N-(2-(1-(3,4-dichlorobenzyl)-1H-1,2,3-triazol-4-yl)propan-2-yl)-1H-indole-2-carboxamide]",210,–,2.95,3.24,209,27.48,IC50 [4]: 10.6 µM; reduction in the number of Toxoplasma cysts in the brain [5]: over 90%; decrease in brain cysts compared to untreated rats [5]: 10 fold
9.37,10.7,"CC(C)(NC(=O)c1cc2c(Cl)cc(Cl)cc2[nH]1)c1cn(Cc2ccccc2)nn1 [JS-2-27, N-(2-(1-Benzyl-1H-1,2,3-triazol-4-yl)propan-2-yl)-4,6-dichloro-1H-indole-2-carboxamide]",254,–,–,–,–,27.09,–
–,–,"C#CC(C)(C)NC(=O)c1cc2c(F)cc(F)cc2[nH]1 [JS-2-15, 4,6-Difluoro-N-(2-methylbut-3-yn-2-yl)-1H-indole-2-carboxamide]",109,–,–,–,–,–,–
